The values that follow come from ChEMBL document CHEMBL3774363, “Potent Triazole Bisphosphonate Inhibitor of Geranylgeranyl Diphosphate Synthase” (ACS Med Chem Lett, 2015).

Usually pIC50 stands for the IC50 on a negative log10 scale, so that one unit is a factor of ten. The pEC50 is the EC50 on a negative log10 scale, so that one unit is a factor of ten. Read a low pEC50 as a high EC50.

pEC50, pIC50: −log10 of the molar value. The source made the active and inactive calls. No cut-off for these calls is given here.

Test [1] has as its target T1, Farnesyl pyrophosphate synthase (Homo sapiens, UniProt P14324).
T1 sequence (P14324 whole entry): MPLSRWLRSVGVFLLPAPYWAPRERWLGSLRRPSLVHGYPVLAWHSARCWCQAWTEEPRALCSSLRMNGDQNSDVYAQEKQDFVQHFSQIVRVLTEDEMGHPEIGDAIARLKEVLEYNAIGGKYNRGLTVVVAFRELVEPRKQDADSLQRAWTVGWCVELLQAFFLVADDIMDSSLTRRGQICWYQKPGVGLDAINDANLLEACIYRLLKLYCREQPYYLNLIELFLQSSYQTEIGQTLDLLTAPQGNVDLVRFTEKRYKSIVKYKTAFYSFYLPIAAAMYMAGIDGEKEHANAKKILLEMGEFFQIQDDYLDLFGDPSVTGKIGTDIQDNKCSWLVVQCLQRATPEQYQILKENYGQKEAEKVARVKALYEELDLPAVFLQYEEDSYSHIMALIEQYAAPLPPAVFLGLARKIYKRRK
Kind of test: Inhibition of recombinant FDPS (unknown origin) assessed as radiolabeled FPP formation preincubated for 10 mins followed by addition of 10 uM GPP substrate and [14C]IPP for 30 mins by liquid scintillation counter analysis.

A short description of test [2]: Cytotoxicity against human RPMI8226 after 48 hrs by MTT assay. The settings on record: RPMI-8226, 48 h. It is filed as functional. (Formazan colour is commonly taken as a measure of viable cells.)
The target of test [3] is T2, Geranylgeranyl pyrophosphate synthase (Homo sapiens) (UniProt O95749).
T2 sequence (whole entry): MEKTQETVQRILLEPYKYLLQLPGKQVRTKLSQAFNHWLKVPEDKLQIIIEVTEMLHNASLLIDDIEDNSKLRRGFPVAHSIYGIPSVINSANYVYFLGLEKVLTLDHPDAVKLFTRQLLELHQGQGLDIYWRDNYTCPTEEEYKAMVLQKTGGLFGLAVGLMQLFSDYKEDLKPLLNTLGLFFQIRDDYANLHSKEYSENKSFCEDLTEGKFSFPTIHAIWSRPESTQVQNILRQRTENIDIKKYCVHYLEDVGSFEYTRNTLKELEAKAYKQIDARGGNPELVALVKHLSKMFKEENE
In words: Inhibition of GGDPS in human RPMI8226 cells assessed as disruption of Rap1a geranylation at 50 nM after 48 hrs by immunoblot analysis. The settings on record: RPMI-8226.

Test [4] concerns the target T3, Geranylgeranyl pyrophosphate synthase (Homo sapiens, UniProt O95749).
T3 sequence (O95749 whole entry): T2 sequence (whole entry)
In words: Inhibition of recombinant GGDPS (unknown origin) assessed as radiolabeled GGPP formation preincubated for 10 mins followed by addition of 10 uM FPP substrate and [14C]IPP for 30 mins by liquid scintillation counter analysis.

Test [5] deals with T2, Geranylgeranyl pyrophosphate synthase (Homo sapiens). In words: Inhibition of GGDPS in human RPMI8226 cells assessed as disruption of Rap1a geranylation after 48 hrs by immunoblot analysis. The test is classed as cell-based. The note with it: RPMI-8226. The gist of the method:
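RPMI-8226 human myeloma cells incubated 48 h with or without compound, with lovastatin (10 μM) as positive control. Cells were lysed in RIPA buffer and immunoblotted with an antibody that detects only unmodified Rap1a, with β-tubulin as loading control. The value is the lowest concentration at which disruption was seen; blots are representative of two independent studies.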

For the next test, the species on record is Homo sapiens. In words: Selectivity index, ratio of IC50 for FDPS (unknown origin) to IC50 for GGDPS (unknown origin).

As to `CC(C)=CCC/C(C)=C/CCn1cc(CC(P(=O)(O)O)P(=O)(O)O)nn1`, the pIC50 in test [1] was 4.55; in test [4], 7.35. This molecule gave a pEC50 in test [2] of 6.72. In addition, in test [3], the inhibition entry was “Active”. Besides, the Activity in test [5] worked out at 0.05 µM. The Ratio IC50 in the test filed under Homo sapiens was found to be 620.
For the molecule `CC(C)=CCCn1cc(CC(P(=O)(O)O)P(=O)(O)O)nn1`, the pIC50 in test [1] is 5.18; in test [4], 6.37. In addition, the pEC50 in test [2] is 4.82. Also, the Activity in test [5] turned out to be 5 µM. In addition, the Ratio IC50 in the test filed under Homo sapiens amounted to 15.
As to `CC(C)=CCC/C(C)=C/CC(Cc1cn(CCC=C(C)C)nn1)(P(=O)(O)O)P(=O)(O)O`, the pIC50 in test [1] is 4.89; in test [4] it was 6.42. Further, the pEC50 in test [2] is 6.00. The Activity in test [5] turned out to be 0.5 µM. In the test listed under Homo sapiens, the Ratio IC50 came out at 34.
